Reference: ChEMBL document CHEMBL1123752, “Hexahydro-1H-1-pyrindines from acid rearrangement of 9-alkylidene-5-(m-methoxyphenyl)-2-methylmorphans. A new structural type of narcotic antagonists” (J Med Chem, 1987)
The source made the active and inactive calls. No cut-off for these calls is given here.

Assays:
Mu-type opioid receptor = Mu-type opioid receptor (Rattus norvegicus, UniProt P33535); experiment: Compound administered subcutaneously was evaluated for inhibition constant measured as the displacement of [3H]DAGO from rat brain
Summary of the method: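 Membranes from adult male Sprague-Dawley rat whole brain minus cerebellum, washed in 20 mM potassium phosphate pH 7.4, about 1 mg protein per tube. [³H]DAGO was added from a 2 nM solution. Nonspecific binding was defined with 10 μM naloxone (final). Incubation 45 min at 25 °C, then glass-fibre filtration and scintillation counting. Ki was derived by Cheng–Prusoff.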

Mus musculus [1] = experiment: Antinociceptive activity was determined by tail flick test in mice after subcutaneous administration; IA means inactive at 1,10 or 30.0 mg/kg; format: functional, organism-based; parameters: dose 30 mg/kg
Summary of the method: (§1)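 Mice were dosed subcutaneously. Antinociceptive […] is given in mg/kg with 95% confidence limits.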

Mus musculus [2] = experiment: Antinociceptive activity was determined by p-phenylquinone-writhing test in mice after subcutaneous administration; format: functional; details: sc; summary of the method: as §1
Mus musculus [3] = experiment: Antinociceptive activity was determined by hot plate test in mice after subcutaneous administration;IA means inactive at 1,10 or 30.0 mg/kg; format: functional, organism-based; parameters: dose 30 mg/kg; summary of the method: as §1
Mus musculus [4] = experiment: Compound administered subcutaneously was evaluated for Opioid antagonist activity versus morphine by tail flick antagonism test in mice.; format: functional
Summary of the method: (§2)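 Mouse tail-flick test run against morphine, with test agent given subcutaneously. Antagonist AD50 is given in mg/kg with 95% confidence limits.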

Mus musculus [5] = experiment: Compound administered subcutaneously was evaluated for Opioid antagonist activity versus morphine by tail flick antagonism test in mice 95% confidence limits are in brackets; format: functional; summary of the method: as §2
Mus musculus [6] = experiment: Compound administered subcutaneously was evaluated for antinociceptive activity determined by p-phenylquinone-writhing test in mice; format: functional; details: sc; summary of the method: as §1
Mus musculus [7] = experiment: Antinociceptive activity was determined by hot plate test in mice after subcutaneous administration at 50 mg/kg; format: functional
Summary of the method: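 Mouse hot-plate assay with subcutaneous dosing. Activity is reported as percent effect at a single 50 mg/kg dose.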

Mus musculus [8] = experiment: Compound administered subcutaneously was evaluated for opioid antagonist activity versus morphine by tail flick antagonism test in mice.; format: functional; summary of the method: as §2
Mus musculus [9] = experiment: Antinociceptive activity was determined by p-phenylquinone-writhing test in mice after subcutaneous administration; I means inactive at 1,10 or 30.0 mg/kg; format: functional, organism-based; parameters: dose 30 mg/kg; summary of the method: as §1
Mus musculus [10] = experiment: Antinociceptive activity was determined by tail flick test in mice after subcutaneous administration; I means inactive at 1,10 or 30.0 mg/kg; format: functional, organism-based; parameters: dose 30 mg/kg; summary of the method: as §1

Sequence of Mu-type opioid receptor (P33535 whole entry): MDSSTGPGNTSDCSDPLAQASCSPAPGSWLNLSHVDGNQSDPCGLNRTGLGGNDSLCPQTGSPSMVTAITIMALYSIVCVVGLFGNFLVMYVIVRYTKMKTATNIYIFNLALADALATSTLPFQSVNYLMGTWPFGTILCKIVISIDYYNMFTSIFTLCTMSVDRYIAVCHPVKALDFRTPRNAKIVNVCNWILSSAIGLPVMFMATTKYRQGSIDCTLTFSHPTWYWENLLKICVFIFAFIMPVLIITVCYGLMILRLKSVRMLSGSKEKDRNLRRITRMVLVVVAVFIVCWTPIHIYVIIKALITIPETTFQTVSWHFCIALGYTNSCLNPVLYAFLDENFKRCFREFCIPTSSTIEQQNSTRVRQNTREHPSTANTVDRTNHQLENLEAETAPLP

SMILES | Ki (Mu-type opioid receptor) | ED50 (Mus musculus [1]) | ED50 (Mus musculus [2]) | ED50 (Mus musculus [3]) | AD50 (Mus musculus [4]) | AD50 (Mus musculus [5]) | ED50 (Mus musculus [6]) | Effect (Mus musculus [7]) | AD50 (Mus musculus [8]) | ED50 (Mus musculus [9]) | ED50 (Mus musculus [10])
CC[C@]12CCC[C@H]1N(C)CC=C2c1cccc(O)c1 | 0.084 µM | inactive | 35.5 mg/kg | inactive | 2.1 mg/kg | – | – | – | – | – | –
C=CCN1CC[C@]23c4c5ccc(O)c4O[C@H]2[C@@H](O)C=C[C@H]3[C@H]1C5.Cl [NALORPHINE HYDROCHLORIDE] | 0.002 µM | inactive | – | – | – | 2.6 mg/kg | 0.6 mg/kg | – | – | – | –
CN1CC=C(c2cccc(O)c2)[C@@]2(C)CCC[C@@H]12 | 0.081 µM | – | – | – | – | – | – | 40% | 1.7 mg/kg | inactive | inactive
